Results: ChEMBL document CHEMBL4257575, “Discovery of Novel Flavonoid Dimers To Reverse Multidrug Resistance Protein 1 (MRP1, ABCC1) Mediated Drug Resistance in Cancers Using a High Throughput Platform with "Click Chemistry"” (J Med Chem, 2018)

molecular target: Multidrug resistance-associated protein 1 (Homo sapiens, UniProt P33527); experiment: Inhibition of MRP1 in human 2008/MRP1 cells assessed as potentiation of doxorubicin-induced cytotoxicity by measuring cell survival at 2 uM after 5 days by MTS assay relative to control; type: cell-based; conditions: 120 h
Sequence (P33527 whole entry): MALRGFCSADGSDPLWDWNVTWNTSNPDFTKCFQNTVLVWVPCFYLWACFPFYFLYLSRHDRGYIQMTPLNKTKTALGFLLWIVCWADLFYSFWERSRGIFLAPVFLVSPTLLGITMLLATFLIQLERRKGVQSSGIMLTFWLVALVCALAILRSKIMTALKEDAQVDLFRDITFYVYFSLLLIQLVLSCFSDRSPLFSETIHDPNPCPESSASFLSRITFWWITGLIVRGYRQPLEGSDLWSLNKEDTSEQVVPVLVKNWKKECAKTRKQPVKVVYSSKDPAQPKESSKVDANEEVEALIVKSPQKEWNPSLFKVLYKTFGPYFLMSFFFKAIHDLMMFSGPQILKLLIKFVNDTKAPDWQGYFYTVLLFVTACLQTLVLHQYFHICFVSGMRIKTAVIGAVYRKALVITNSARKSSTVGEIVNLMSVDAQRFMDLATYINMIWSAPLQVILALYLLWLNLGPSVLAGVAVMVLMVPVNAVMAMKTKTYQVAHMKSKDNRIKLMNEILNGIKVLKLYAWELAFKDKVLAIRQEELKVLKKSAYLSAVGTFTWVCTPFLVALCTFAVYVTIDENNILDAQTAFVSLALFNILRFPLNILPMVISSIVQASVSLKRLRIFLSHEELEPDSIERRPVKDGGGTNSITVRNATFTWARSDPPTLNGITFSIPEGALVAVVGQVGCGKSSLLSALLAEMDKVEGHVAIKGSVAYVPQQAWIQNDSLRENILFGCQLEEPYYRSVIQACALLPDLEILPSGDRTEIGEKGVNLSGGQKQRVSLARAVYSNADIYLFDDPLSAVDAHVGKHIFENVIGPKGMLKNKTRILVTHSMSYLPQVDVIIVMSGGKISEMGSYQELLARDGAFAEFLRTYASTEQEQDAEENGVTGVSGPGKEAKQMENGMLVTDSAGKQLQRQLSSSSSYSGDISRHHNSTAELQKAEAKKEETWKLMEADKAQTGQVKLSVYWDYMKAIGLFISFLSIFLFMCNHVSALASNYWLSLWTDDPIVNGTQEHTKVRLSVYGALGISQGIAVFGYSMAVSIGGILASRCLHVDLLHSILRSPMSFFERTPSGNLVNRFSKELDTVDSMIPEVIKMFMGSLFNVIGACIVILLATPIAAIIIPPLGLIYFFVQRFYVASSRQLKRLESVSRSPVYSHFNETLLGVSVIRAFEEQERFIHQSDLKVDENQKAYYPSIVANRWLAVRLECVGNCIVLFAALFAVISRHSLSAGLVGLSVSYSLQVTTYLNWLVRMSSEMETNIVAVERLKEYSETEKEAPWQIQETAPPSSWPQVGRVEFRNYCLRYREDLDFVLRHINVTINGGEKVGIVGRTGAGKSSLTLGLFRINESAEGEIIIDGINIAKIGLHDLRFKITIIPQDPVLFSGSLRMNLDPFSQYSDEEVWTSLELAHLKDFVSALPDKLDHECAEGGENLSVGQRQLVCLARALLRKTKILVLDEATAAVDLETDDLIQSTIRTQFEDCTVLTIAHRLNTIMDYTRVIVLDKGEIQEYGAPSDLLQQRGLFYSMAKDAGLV
Outline: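 2008/MRP1 cells (retroviral human MRP1 transfectant; RPMI 1640, 10% FBS) at 4,000 per well, with 100 nM doxorubicin plus crude, unpurified click products in DMSO: 2 µM in the primary screen, 1 µM in the secondary. Incubated 5 days at 37 °C. MTS/PMS added for 2 h at 37 °C, absorbance read at 490 nm. % survival is relative to wells without DOX or product. Run in triplicate, at least three experiments.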

Question: How did the Survival turn out when `Cc1ccc2oc(-c3ccc(OCCOCCOCCn4cc(-c5ccc(-c6cn(CCOCCOCCOc7ccc(-c8cc(=O)c9cc(C)ccc9o8)cc7)nn6)cc5)nn4)cc3)cc(=O)c2c1` was run?
Answer: 74%

Question: Which Survival does the source give for `COc1cccc(COc2c(-c3ccc(OCCOCCn4cc(CN5CCN(Cc6cn(CCOCCOc7ccc(-c8oc9ccccc9c(=O)c8OCc8cccc(OC)c8)cc7)nn6)CC5)nn4)cc3)oc3ccccc3c2=O)c1` here?
Answer: 85%

Question: For `O=Cc1ccc(OCCCCc2cn(CCOCCOc3ccc(-c4cc(=O)c5ccccc5o4)cc3)nn2)cc1`, which Survival is on record?
Answer: 75%

Question: For `Cc1ccc2oc(-c3ccc(OCCOCCOCCN=[N+]=[N-])cc3)cc(=O)c2c1`, which Survival is on record?
Answer: 84%

Question: For `O=c1[nH]c(-c2ccc(OCCCc3cn(CCOCCOCCOc4ccc(-c5cc(=O)c6ccccc6o5)cc4)nn3)cc2)nc2ccccc12`, which Survival is on record?
Answer: 76%

Question: For `[N-]=[N+]=NCCOCCOCCOc1ccc2c(=O)cc(-c3ccccc3)oc2c1`, which Survival is on record?
Answer: 90%

Question: `O=C(/C=C/c1ccc(OCCCCc2cn(CCOCCOCCOc3ccc4c(=O)cc(-c5ccccc5)oc4c3)nn2)cc1)c1ccccc1O` was tested. Which Survival did it give?
Answer: 72%

Question: Which Survival does the source give for `Cc1ccc(O)c(C(=O)/C=C/c2ccc(OCCCCc3cn(CCOCCOc4ccc(-c5cc(=O)c6cc(F)ccc6o5)cc4)nn3)cc2)c1` here?
Answer: 82%

Question: Which Survival does the source give for `COCOc1cc(OCc2ccccc2)c2c(=O)cc(-c3ccc(OCCCc4cn(CCOCCOCCOc5ccc6c(=O)cc(-c7ccccc7)oc6c5)nn4)cc3)oc2c1` here?
Answer: 76%

Question: Which Survival does the source give for `O=c1cc(-c2ccc(OCCOCCOCCn3cc(-c4cccc(-c5cn(CCOCCOCCOc6ccc(-c7cc(=O)c8cc(F)ccc8o7)cc6)nn5)c4)nn3)cc2)oc2ccc(F)cc12` here?
Answer: 72%

Question: With `O=c1cc(-c2ccc(OCCOCCOCCn3cc(-c4cccc(-c5cn(CCOCCOCCOc6ccc(-c7cc(=O)c8ccccc8o7)cc6)nn5)c4)nn3)cc2)oc2ccccc12` as the molecule, how does the Survival read?
Answer: 85%

Question: Which Survival does the source give for `COc1cccc(COc2c(-c3ccc(OCCOCCn4cc(CCCCOc5ccc(/C=C/C(=O)c6cc(C)ccc6O)cc5)nn4)cc3)oc3ccccc3c2=O)c1` here?
Answer: 75%

Question: How did the Survival turn out when `C#CCCN1C(=O)c2ccccc2C1=O` was run?
Answer: 83%

Question: `Cc1ccc2oc(-c3ccc(OCCOCCOCCn4cc(CCCOc5ccc6c(=O)cc(-c7ccccc7)oc6c5)nn4)cc3)cc(=O)c2c1` was tested. Which Survival did it give?
Answer: 55%

Question: Which Survival does the source give for `O=c1c(OCc2ccccc2)c(-c2ccc(OCCOCCOCCn3cc(CN(Cc4cn(CCOCCOCCOc5ccc(-c6oc7ccccc7c(=O)c6OCc6ccccc6)cc5)nn4)Cc4cn(CCOCCOCCOc5ccc(-c6oc7ccccc7c(=O)c6OCc6ccccc6)cc5)nn4)nn3)cc2)oc2ccccc12` here?
Answer: 81%

Question: `Cc1ccc2oc(-c3ccc(OCCOCCOCCn4cc(CCCCOc5ccc(/C=C/C(=O)c6ccc(F)cc6O)cc5)nn4)cc3)cc(=O)c2c1` was tested. Which Survival did it give?
Answer: 63%

Question: For `O=c1cc(-c2ccc(OCCCc3cn(CCOCCOc4ccc(-c5cc(=O)c6cc(F)ccc6o5)cc4)nn3)cc2)oc2ccc(F)cc12`, which Survival is on record?
Answer: 74%

Question: For `O=c1cc(-c2ccc(OCCOCCn3cc(CN(Cc4cn(CCOCCOc5ccc(-c6cc(=O)c7ccccc7o6)cc5)nn4)Cc4cn(CCOCCOc5ccc(-c6cc(=O)c7ccccc7o6)cc5)nn4)nn3)cc2)oc2ccccc12`, which Survival is on record?
Answer: 82%

Question: `C#CCCCOc1ccc(-c2cc(=O)c3c(OCc4ccccc4)cc(OCOC)cc3o2)cc1` was tested. Which Survival did it give?
Answer: 67%

Question: `Cc1ccc(C(=O)/C=C/c2ccc(OCCCCc3cn(CCOCCOc4ccc5c(=O)cc(-c6ccccc6)oc5c4)nn3)cc2)c(O)c1` was tested. Which Survival did it give?
Answer: 62%

Question: `[N-]=[N+]=NCCOCCOCCOc1ccc(-c2cc(=O)c3ccccc3o2)cc1` was tested. Which Survival did it give?
Answer: 85%

Question: `C#CCNc1ccccc1` was tested. Which Survival did it give?
Answer: 87%

Question: For `O=Cc1ccc(OCCCCc2cn(CCOCCOCCOc3ccc4c(=O)cc(-c5ccccc5)oc4c3)nn2)cc1`, which Survival is on record?
Answer: 81%

Question: Which Survival does the source give for `COc1cccc(COc2c(-c3ccc(OCCOCCn4cc(CN(Cc5cn(CCOCCOc6ccc(-c7oc8ccccc8c(=O)c7OCc7cccc(OC)c7)cc6)nn5)Cc5cn(CCOCCOc6ccc(-c7oc8ccccc8c(=O)c7OCc7cccc(OC)c7)cc6)nn5)nn4)cc3)oc3ccccc3c2=O)c1` here?
Answer: 86%

Question: How did the Survival turn out when `O=c1cc(-c2ccc(OCCOCCOCCn3cc(CN(Cc4ccccc4)Cc4cn(CCOCCOCCOc5ccc(-c6cc(=O)c7cc(F)ccc7o6)cc5)nn4)nn3)cc2)oc2ccc(F)cc12` was run?
Answer: 54%

Question: How did the Survival turn out when `O=C(/C=C/c1ccc(OCCCCc2cn(CCOCCOc3ccc(-c4cc(=O)c5cc(F)ccc5o4)cc3)nn2)cc1)c1ccc(F)cc1O` was run?
Answer: 70%

Question: How did the Survival turn out when `Cc1ccc2oc(-c3ccc(OCCCCc4cn(CCOc5cccc6c(=O)cc(-c7ccccc7)oc56)nn4)cc3)cc(=O)c2c1` was run?
Answer: 75%

Question: With `C#CCCCCOc1ccc(C=O)cc1` as the molecule, how does the Survival read?
Answer: 86%

Question: For `Cc1ccc(C(=O)/C=C/c2ccc(OCCCCc3cn(CCOCCOCCOc4ccc(-c5oc6ccccc6c(=O)c5OCc5ccccc5)cc4)nn3)cc2)c(O)c1`, which Survival is on record?
Answer: 71%

Question: For `O=c1cc(-c2ccccc2)oc2cc(OCCN(Cc3ccccc3)Cc3cn(CCOCCOc4cccc(-c5oc6ccccc6c(=O)c5OCc5ccccc5)c4)nn3)ccc12`, which Survival is on record?
Answer: 73%

Question: Which Survival does the source give for `Cc1ccc(O)c(C(=O)/C=C/c2ccc(OCCCCc3cn(CCOCCOCCOc4ccc(-c5cc(=O)c6cc(C)ccc6o5)cc4)nn3)cc2)c1` here?
Answer: 67%

Question: Which Survival does the source give for `COc1cccc(COc2c(-c3ccc(OCCCCc4cn(CCOCCOc5cccc(-c6oc7ccccc7c(=O)c6OCc6ccccc6)c5)nn4)cc3)oc3ccccc3c2=O)c1` here?
Answer: 75%

Question: For `O=c1cc(-c2ccc(OCCOCCOCCn3cc(-c4ccc(-c5cn(CCOCCOCCOc6ccc(-c7cc(=O)c8cc(F)ccc8o7)cc6)nn5)cc4)nn3)cc2)oc2ccc(F)cc12`, which Survival is on record?
Answer: 83%

Question: For `[N-]=[N+]=NCCOCCOc1cccc(-c2oc3ccccc3c(=O)c2OCc2ccccc2)c1`, which Survival is on record?
Answer: 86%

Question: `O=c1cc(-c2ccccc2)oc2cc(OCCOCCn3cc(CCCOc4ccc(-c5cc(=O)c6cc(F)ccc6o5)cc4)nn3)ccc12` was tested. Which Survival did it give?
Answer: 111%

Question: For `O=c1c(OCc2ccccc2)c(-c2cccc(OCCOCCn3cc(CN(Cc4ccccc4)Cc4cn(CCOCCOc5cccc(-c6oc7ccccc7c(=O)c6OCc6ccccc6)c5)nn4)nn3)c2)oc2ccccc12`, which Survival is on record?
Answer: 87%

Question: With `Cc1ccc2oc(-c3ccc(OCCOCCOCCn4cc(CCCCOc5ccc(/C=C/C(=O)c6ccccc6O)cc5)nn4)cc3)cc(=O)c2c1` as the molecule, how does the Survival read?
Answer: 61%

Question: How did the Survival turn out when `O=c1cc(-c2ccccc2)oc2cc(OCCOCCn3cc(CNc4ccccc4)nn3)ccc12` was run?
Answer: 88%

Question: How did the Survival turn out when `COc1cccc(COc2c(-c3ccc(OCCCCc4cn(CCOCCOc5ccc(-c6cc(=O)c7cc(F)ccc7o6)cc5)nn4)cc3)oc3ccccc3c2=O)c1` was run?
Answer: 65%

Question: For `COc1cccc(COc2c(-c3ccc(OCCOCCn4cc(CN(C)CCN(C)Cc5cn(CCOCCOc6ccc(-c7oc8ccccc8c(=O)c7OCc7cccc(OC)c7)cc6)nn5)nn4)cc3)oc3ccccc3c2=O)c1`, which Survival is on record?
Answer: 64%

Question: For `CN(CCN(C)Cc1cn(CCOCCOCCOc2ccc(-c3cc(=O)c4ccccc4o3)cc2)nn1)Cc1cn(CCOCCOCCOc2ccc(-c3cc(=O)c4ccccc4o3)cc2)nn1`, which Survival is on record?
Answer: 71%

Question: For `O=C1c2ccccc2C(=O)N1CCc1cn(CCOCCOc2ccc(-c3oc4ccccc4c(=O)c3OCc3ccccc3)cc2)nn1`, which Survival is on record?
Answer: 57%

Question: How did the Survival turn out when `O=c1cc(-c2ccc(OCCCc3cn(CCOCCOc4cccc(-c5oc6ccccc6c(=O)c5OCc5ccccc5)c4)nn3)cc2)oc2ccccc12` was run?
Answer: 54%

Question: `Cc1ccc2oc(-c3ccc(OCCOCCOCCn4cc(CNc5ccccc5)nn4)cc3)cc(=O)c2c1` was tested. Which Survival did it give?
Answer: 86%

Question: Which Survival does the source give for `Cc1ccc2oc(-c3ccc(OCCOCCOCCn4cc(CCCOc5ccc(-c6cc(=O)c7cc(F)ccc7o6)cc5)nn4)cc3)cc(=O)c2c1` here?
Answer: 82%

Question: For `Cc1ccc2oc(-c3ccc(OCCOCCOCCn4cc(CCCCOc5ccc6c(=O)cc(-c7ccccc7)oc6c5)nn4)cc3)cc(=O)c2c1`, which Survival is on record?
Answer: 51%

Question: How did the Survival turn out when `Cc1ccc(O)c(C(=O)/C=C/c2ccc(OCCCCc3cn(CCOCCOCCOc4ccc(-c5cc(=O)c6ccccc6o5)cc4)nn3)cc2)c1` was run?
Answer: 70%

Question: Which Survival does the source give for `O=c1cc(-c2ccc(OCCOCCOCCn3cc(CCCOc4ccc5c(=O)cc(-c6ccccc6)oc5c4)nn3)cc2)oc2ccccc12` here?
Answer: 54%

Question: For `COCOc1cc(OCc2ccccc2)c2c(=O)cc(-c3ccc(OCCCc4cn(CCOCCOCCOc5ccc(-c6cc(=O)c7cc(C)ccc7o6)cc5)nn4)cc3)oc2c1`, which Survival is on record?
Answer: 53%

Question: `O=c1cc(-c2ccccc2)oc2cc(OCCOCc3cn(CCOc4cccc5c(=O)cc(-c6ccccc6)oc45)nn3)ccc12` was tested. Which Survival did it give?
Answer: 68%

Question: Which Survival does the source give for `CN(CCN(C)Cc1cn(CCOCCOCCOc2ccc(-c3oc4ccccc4c(=O)c3OCc3ccccc3)cc2)nn1)Cc1cn(CCOCCOCCOc2ccc(-c3oc4ccccc4c(=O)c3OCc3ccccc3)cc2)nn1` here?
Answer: 84%

Question: How did the Survival turn out when `O=c1cc(-c2ccc(OCCOCCn3cc(CN(Cc4cn(CCOCCOc5ccc(-c6cc(=O)c7cc(F)ccc7o6)cc5)nn4)Cc4cn(CCOCCOc5ccc(-c6cc(=O)c7cc(F)ccc7o6)cc5)nn4)nn3)cc2)oc2ccc(F)cc12` was run?
Answer: 76%

Question: Which Survival does the source give for `Cc1ccc2oc(-c3ccc(OCCOCCOCCn4cc(CN(CCOc5ccc6c(=O)cc(-c7ccccc7)oc6c5)Cc5ccccc5)nn4)cc3)cc(=O)c2c1` here?
Answer: 53%

Question: For `[N-]=[N+]=NCCOCCOCCOc1ccc(-c2oc3ccccc3c(=O)c2OCc2ccccc2)cc1`, which Survival is on record?
Answer: 74%

Question: Which Survival does the source give for `O=C(/C=C/c1ccc(OCCCCc2cn(CCOc3cccc4c(=O)cc(-c5ccccc5)oc34)nn2)cc1)c1ccccc1O` here?
Answer: 85%

Question: `[N-]=[N+]=NCCOc1ccc2c(=O)cc(-c3ccccc3)oc2c1` was tested. Which Survival did it give?
Answer: 79%

Question: With `O=c1cc(-c2ccc(OCCOCCn3cc(CN(Cc4ccccc4)Cc4cn(CCOCCOc5ccc(-c6cc(=O)c7cc(F)ccc7o6)cc5)nn4)nn3)cc2)oc2ccc(F)cc12` as the molecule, how does the Survival read?
Answer: 70%

Question: `COc1cccc(COc2c(-c3ccc(OCCOCCn4cc(CCCCOc5ccc(C=O)cc5)nn4)cc3)oc3ccccc3c2=O)c1` was tested. Which Survival did it give?
Answer: 76%

Question: Which Survival does the source give for `O=c1c(OCc2ccccc2)c(-c2ccc(OCCOCCn3cc(CN(Cc4cn(CCOCCOc5ccc(-c6oc7ccccc7c(=O)c6OCc6ccccc6)cc5)nn4)Cc4cn(CCOCCOc5ccc(-c6oc7ccccc7c(=O)c6OCc6ccccc6)cc5)nn4)nn3)cc2)oc2ccccc12` here?
Answer: 77%

Question: For `O=c1cc(-c2ccccc2)oc2cc(OCCN(Cc3ccccc3)Cc3cn(CCOc4cccc5c(=O)cc(-c6ccccc6)oc45)nn3)ccc12`, which Survival is on record?
Answer: 80%
